Screens as filed in PubChem.
Casp6 inh: blocks human caspase-6 cleavage activity; P55212; purified caspase-6, Z-VEID-R110 cleavage fluorescence; inhibition, % at 12.5 µM; hit rate 0.53% among 350,000;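 active = mean inhibition across replicates at least about 35%, with every replicate also reaching that limit, limit read from the data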
Target sequence (P55212 24-179 limits assumed): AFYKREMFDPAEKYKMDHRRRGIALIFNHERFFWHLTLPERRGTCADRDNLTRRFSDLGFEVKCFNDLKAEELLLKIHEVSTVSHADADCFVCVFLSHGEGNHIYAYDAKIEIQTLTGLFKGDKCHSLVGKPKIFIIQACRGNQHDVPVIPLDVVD
Target sequence (P55212 194-293 limits assumed): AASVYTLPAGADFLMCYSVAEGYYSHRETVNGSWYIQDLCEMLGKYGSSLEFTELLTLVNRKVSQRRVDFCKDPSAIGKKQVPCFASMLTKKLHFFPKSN
FGF22 binding: shifts melting point of recombinant human FGF22. Q9HCT0. activity (Tm shift, normalised), % at 9.99 µM. recombinant FGF22 thermal shift, SYPRO orange fluorescence; percent of sucrose octasulfate shift, DMSO zero. hit rate 1.5% among 340,000. AID 651658;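 active = mean Tm shift, scaled 0 neutral to 100 positive control, at about 1.3% or above, every replicate too, limit read from the data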
UCH37 DUB inh: human UCH37 deubiquitinating enzyme inhibition. purified proteasome/UCH37, Ub-AMC cleavage fluorescence. inhibition, % (concentration not given with the values). Q9Y5K5. hit rate 0.33% among 330,000;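 active = mean inhibition over replicate wells above about 20%, limit read from the data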
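system = Proteasome-associated human UCH37 deubiquitinase | amount = 0.15 nM proteasome as dispensed | medium = pH 7.4 Tris-HCl (50 mM) with ovalbumin, ATP-MgCl2, DTT | incubation = 30 min preincubation with enzyme, 25 min cleavage at room temperature | detection = AMC fluorescence 355/460 nm | read-out basis = percent inhibition | controls = no-proteasome and no-compound wells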
NSD2 HMT inh: NSD2 (human) methyltransferase inhibition | O96028 | NSD2 peptide methylation, AlphaScreen, 120 min | inhibition, % at 12.5 µM | hit rate 0.54% among 310,000; in the data active = inhibition above about 50%
SIRT5 block: blocks human SIRT5 desuccinylation of peptide; Purified SirT5, succinyl-peptide AMC, trypsin-coupled fluorescence; inhibition, % at 15 µM; hit rate 1.1% among 330,000; in the data active = inhibition above about 15%
Target sequence (Q9NXA8 whole entry, looked up): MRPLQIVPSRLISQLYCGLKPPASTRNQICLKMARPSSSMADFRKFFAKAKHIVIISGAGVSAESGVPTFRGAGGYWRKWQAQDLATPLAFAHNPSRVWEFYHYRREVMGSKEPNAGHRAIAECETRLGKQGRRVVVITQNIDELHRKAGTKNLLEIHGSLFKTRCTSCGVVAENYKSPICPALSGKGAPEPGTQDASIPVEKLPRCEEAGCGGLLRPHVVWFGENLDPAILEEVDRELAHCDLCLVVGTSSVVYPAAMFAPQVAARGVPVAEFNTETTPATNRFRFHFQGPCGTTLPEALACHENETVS
Hits are given with their value. An excerpt weighted towards active compounds, which were near 2.6% of everything screened.

CC(C)CNS(=O)(=O)c1ccccc1C(=O)N1CCCCC1 was read as UCH37 DUB inh inactive and NSD2 HMT inh inactive.
For O=S(=O)(c1ccc(F)cc1)N1CCCCN2[C@H](CO)[C@@H](c3ccc(C#CC4CC4)cc3)[C@H]2C1 the results were Casp6 inh inactive, FGF22 binding inactive and SIRT5 block inactive.
For C[C@@H]1CN([C@@H](C)CO)C(=O)c2cccc(NS(C)(=O)=O)c2O[C@@H]1CN(C)S(=O)(=O)c1cn(C)cn1 the results were Casp6 inh inactive, FGF22 binding inactive and SIRT5 block inactive.
Screening O=S(=O)(NC(CO)Cc1ccccc1)c1ccc(Br)cc1F (stereo not drawn) returned Casp6 inh inactive and FGF22 binding 43.
CC(=NNC(=S)Nc1cc(S(=O)(=O)N2CCOCC2)ccc1Cl)c1ccc(N2CCOCC2)cc1 was read as UCH37 DUB inh inactive.
For CCN1CCN(CCCNC(=O)CS(=O)(=O)Cc2nc(-c3ccccc3C)oc2C)CC1 the results were Casp6 inh inactive, FGF22 binding inactive, UCH37 DUB inh inactive, NSD2 HMT inh inactive and SIRT5 block inactive.
`COc1cccc2c1OCC(C(=O)O)C2` (stereo not drawn) gave Casp6 inh inactive, FGF22 binding 42.9, UCH37 DUB inh inactive, NSD2 HMT inh inactive and SIRT5 block inactive.
`Cc1ccc(C=NNC(=O)C(O)c2ccccc2)o1` (stereo not drawn) gave UCH37 DUB inh inactive.
C[C@H]1CN([C@@H](C)CO)C(=O)c2cccc(NC(=O)c3ccc(-c4nccs4)cc3)c2O[C@H]1CN(C)C(=O)Nc1ccc2c(c1)OCO2 was read as Casp6 inh inactive, FGF22 binding inactive and SIRT5 block inactive.
CCOc1ccc(NCC(=O)NN=C/C=C/c2ccccc2)cc1 was read as UCH37 DUB inh inactive.
CC(=O)N(C)C[C@H]1[C@@H](c2ccc(-c3ccc(F)cc3)cc2)[C@@H](CO)N1C(C)=O was read as Casp6 inh inactive, FGF22 binding inactive and SIRT5 block inactive.
Screening CCCNC(=O)N1[C@H](C#N)[C@H](c2ccc(-c3ccc(C(=O)N(C)C)cc3)cc2)[C@@H]1CO returned Casp6 inh inactive, FGF22 binding inactive and SIRT5 block inactive.
COCC#Cc1cnc2c(c1)C(=O)N([C@H](C)CO)C[C@@H](C)[C@H](CN(C)S(C)(=O)=O)O2 was read as Casp6 inh inactive, FGF22 binding inactive and SIRT5 block inactive.
COc1ccc(S(=O)(=O)Nc2ccc3c(c2)C(=O)N([C@H](C)CO)C[C@@H](C)[C@@H](CN(C)S(=O)(=O)c2ccccc2)OCCCC[C@H](C)O3)cc1 was read as Casp6 inh inactive and SIRT5 block inactive.
Screening O=C(COc1ncnc2sccc12)Nc1ccc(F)cc1F returned Casp6 inh inactive, FGF22 binding 43.9, UCH37 DUB inh inactive, NSD2 HMT inh inactive and SIRT5 block inactive.
COCC(=O)N1C[C@H](C)[C@H](OC)CN(C)C(=O)c2ccc(NC(=O)NC(C)C)cc2OC[C@H]1C was read as Casp6 inh inactive, FGF22 binding inactive and SIRT5 block inactive.
`COc1ccc(NC(=O)N(C)C[C@@H]2Oc3c(NC(=O)Nc4ccccc4)cccc3C(=O)N([C@@H](C)CO)C[C@H]2C)cc1` gave Casp6 inh inactive, FGF22 binding inactive and SIRT5 block inactive.
`COc1ccc(S(=O)(=O)N(C)C[C@H]2Oc3cc(C#CC4CC4)ccc3S(=O)(=O)N([C@@H](C)CO)C[C@@H]2C)cc1` gave Casp6 inh inactive, FGF22 binding inactive and SIRT5 block 22.
Screening CCCc1cn(CC[C@H]2CC[C@@H](NC(=O)C3CCOCC3)[C@H](CO)O2)nn1 returned Casp6 inh inactive, FGF22 binding inactive and SIRT5 block inactive.
CN(CC(=O)N1CCCCC1)S(=O)(=O)c1cccc2nsnc12 was read as Casp6 inh inactive, FGF22 binding inactive, UCH37 DUB inh inactive, NSD2 HMT inh inactive and SIRT5 block inactive.
Screening C[C@@H]1CN([C@@H](C)CO)S(=O)(=O)c2ccc(C#Cc3ccccc3F)cc2O[C@@H]1CN(C)C(=O)c1ccc2c(c1)OCO2 returned Casp6 inh inactive, FGF22 binding inactive and SIRT5 block 25.8.
COc1ccc(NC(=O)Nc2ccc3c(c2)C(=O)N([C@@H](C)CO)C[C@H](C)[C@@H](CN(C)S(=O)(=O)c2ccc(C)cc2)O3)cc1 was read as Casp6 inh inactive, FGF22 binding inactive and SIRT5 block inactive.
`O=C1/C(=C/c2ccco2)SC(=S)N1CC1CCCO1` (stereo not drawn) gave Casp6 inh 61.1, FGF22 binding inactive, NSD2 HMT inh inactive and SIRT5 block inactive.
Screening CC(=O)NCc1ccc(C(=O)CN2C(=O)NC3(CCCCC3C)C2=O)s1 (stereo not drawn) returned Casp6 inh inactive, FGF22 binding inactive, UCH37 DUB inh inactive, NSD2 HMT inh inactive and SIRT5 block 15.
Screening COC(=O)[C@H](Cc1c[nH]c2ccccc12)NCc1cccc(B(O)O)c1 returned Casp6 inh inactive, FGF22 binding inactive and SIRT5 block 26.2.
`CCC(C)C1NC(=S)N(C2CCCCC2)C1=O` (stereo not drawn) gave UCH37 DUB inh inactive and NSD2 HMT inh inactive.
Screening O=C(N/N=C/c1c[nH]c2ccccc12)c1ccccc1 returned Casp6 inh inactive, FGF22 binding inactive, NSD2 HMT inh inactive and SIRT5 block 100.
Screening CCCCCC1(C)NC(=S)N(c2ccccc2)N1 (stereo not drawn) returned Casp6 inh inactive, FGF22 binding 43.6, UCH37 DUB inh inactive, NSD2 HMT inh inactive and SIRT5 block inactive.
Screening O=C1CC(NS(=O)(=O)c2cc(F)ccc2F)CN1c1cccc(F)c1 (stereo not drawn) returned Casp6 inh 37.3, FGF22 binding inactive, UCH37 DUB inh inactive, NSD2 HMT inh inactive and SIRT5 block inactive.
`CSCCC(NS(=O)(=O)c1ccc2c(c1)Cc1cc(S(=O)(=O)NC(CCSC)C(=O)O)ccc1-2)C(=O)O` (stereo not drawn) gave Casp6 inh inactive, UCH37 DUB inh inactive, NSD2 HMT inh inactive and SIRT5 block inactive.
For CC(C)(C)NC(=O)CN(Cc1cccs1)C(=O)CNS(=O)(=O)c1ccc(F)cc1 the results were Casp6 inh inactive, FGF22 binding 43, UCH37 DUB inh inactive, NSD2 HMT inh inactive and SIRT5 block inactive.
For COc1ccc2[nH]c(=O)c(CN(CC3CCCO3)C(=S)Nc3ccc(C)cc3)cc2c1 (stereo not drawn) the results were Casp6 inh inactive, FGF22 binding 43, UCH37 DUB inh inactive, NSD2 HMT inh inactive and SIRT5 block inactive.
Screening Cc1ccc(S(=O)(=O)Nc2ccc3c(c2)C(=O)N([C@@H](C)CO)C[C@H](C)[C@H](CN(C)S(=O)(=O)c2cccs2)OCCCC[C@@H](C)O3)cc1 returned Casp6 inh inactive, FGF22 binding inactive and SIRT5 block 18.
Screening C[C@H](CO)N1C[C@H](C)[C@H](CN(C)S(=O)(=O)c2ccc(F)cc2)Oc2cc(-c3cccc(F)c3)ccc2S1(=O)=O returned Casp6 inh inactive, FGF22 binding inactive and SIRT5 block inactive.
